Measured values: ChEMBL document CHEMBL3085673, “The design of a novel series of muscarinic receptor antagonists leading to AZD8683, a potential inhaled treatment for COPD” (Bioorg Med Chem Lett, 2013)

Key:
Cavia porcellus [1] = test: Toxicity in guinea pig assessed as reduction of pilocarpine-induced salivation administered via intranasal administered for 4 hrs followed by pilocarpine challenge measured every 5 mins for 15 mins; format: organism-based
In short: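 Compound or vehicle given intranasally under halothane. At 4 h, animals were anaesthetised with urethane and the mouth dried with gauze for 5 min. Baseline saliva taken on a pre-weighed pad over 5 min. Pilocarpine 0.6 mg/kg given subcutaneously, then pads replaced every 5 min for 15 min and saliva quantified by pad weight gain.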

Cavia porcellus [2] = test: Inhibition of methacholine-induced bronchoconstriction in Dunkin-Hartley guinea pig administered via intratracheal/intranasal after 24 hrs relative to control; format: functional
In short: (§1)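 Dunkin-Hartley guinea pigs dosed in 0.9% saline by intratracheal or intranasal microsprayer under halothane. At 2, 4, 24 or 48 h, animals were terminally anaesthetised with pentobarbitone and ventilated at 60 breaths/min, 2 mL tidal volume. Peak respiratory resistance measured after IV methacholine 10 μg/kg. Percent inhibition calculated against a time-matched vehicle group. For duration, dosing was at the ED80 dose, measured or predicted from trachea potency.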

Cavia porcellus [3] = test: Inhibition of methacholine-induced bronchoconstriction in Dunkin-Hartley guinea pig administered via intratracheal/intranasal after 2 to 4 hrs relative to control; format: functional; conditions: inhaled or nasal; in short: as §1
[4] = Half life in guinea pig lung administered via intratracheal instillation at 1 ug/kg by HPLC-MS analysis; format: ADME, tissue-based, Cavia porcellus; conditions: inhaled or intranasal, 0.001 mg/kg
In short: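 Halothane-anaesthetised guinea pigs given 1 μg/kg by intratracheal instillation. Lungs collected at 0.25-24 h after barbiturate overdose, homogenised in phosphate buffer and added to ice-cold methanol. Supernatant analysed by mass spectrometry/HPLC.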

[5] = molecular target: Muscarinic acetylcholine receptor M3 (Cavia porcellus, UniProt Q8VH26); test: Antagonist activity at M3 receptor in Dunkin-Hartley guinea pig trachea assessed as inhibition of methacholine-induced airway smooth muscle contraction after 1 to 4 hrs; conditions: read-out: pA2 (converted)
Chain of Muscarinic acetylcholine receptor M3 (Cavia porcellus, UniProt Q8VH26) (Q8VH26 whole entry): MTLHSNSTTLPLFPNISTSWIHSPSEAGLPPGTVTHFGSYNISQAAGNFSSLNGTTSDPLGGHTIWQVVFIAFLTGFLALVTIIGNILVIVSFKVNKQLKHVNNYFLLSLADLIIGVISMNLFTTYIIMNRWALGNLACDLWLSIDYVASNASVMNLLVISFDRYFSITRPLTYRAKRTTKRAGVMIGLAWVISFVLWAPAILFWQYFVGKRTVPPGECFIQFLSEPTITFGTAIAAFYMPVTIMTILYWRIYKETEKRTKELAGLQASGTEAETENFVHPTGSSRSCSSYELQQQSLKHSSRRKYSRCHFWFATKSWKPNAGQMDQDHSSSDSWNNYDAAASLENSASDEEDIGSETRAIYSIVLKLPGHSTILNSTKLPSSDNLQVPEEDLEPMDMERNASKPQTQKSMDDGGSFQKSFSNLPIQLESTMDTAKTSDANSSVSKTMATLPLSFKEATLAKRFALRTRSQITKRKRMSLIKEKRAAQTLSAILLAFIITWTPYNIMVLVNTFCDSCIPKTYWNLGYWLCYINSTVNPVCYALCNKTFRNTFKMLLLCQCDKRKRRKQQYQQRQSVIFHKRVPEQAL
In short: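 Isolated guinea pig tracheal rings equilibrated 1 h, re-tensioned to 1 g, primed with methacholine, then a cumulative methacholine curve (3 × 10^-9 to 3 × 10^-5 M). Vehicle or compound equilibrated 1 or 4 h before a second curve (3 × 10^-9 to 1 × 10^-3 M final). Isometric force as % of curve-1 maximum. pA2 calculated from vehicle and test A50 values; n = 2.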

[6] = Plasma protein binding in human; format: ADME, cell-free; conditions: read-out: PPB (converted)
[7] = molecular target: Muscarinic acetylcholine receptor M3 (Homo sapiens, UniProt P20309); test: Displacement of [3H]NMS from recombinant human M3 receptor expressed in CHO-K1 cells after 16 hrs by SPA method; format: cell-based
Chain of Muscarinic acetylcholine receptor M3 (Homo sapiens, UniProt P20309) (P20309 whole entry): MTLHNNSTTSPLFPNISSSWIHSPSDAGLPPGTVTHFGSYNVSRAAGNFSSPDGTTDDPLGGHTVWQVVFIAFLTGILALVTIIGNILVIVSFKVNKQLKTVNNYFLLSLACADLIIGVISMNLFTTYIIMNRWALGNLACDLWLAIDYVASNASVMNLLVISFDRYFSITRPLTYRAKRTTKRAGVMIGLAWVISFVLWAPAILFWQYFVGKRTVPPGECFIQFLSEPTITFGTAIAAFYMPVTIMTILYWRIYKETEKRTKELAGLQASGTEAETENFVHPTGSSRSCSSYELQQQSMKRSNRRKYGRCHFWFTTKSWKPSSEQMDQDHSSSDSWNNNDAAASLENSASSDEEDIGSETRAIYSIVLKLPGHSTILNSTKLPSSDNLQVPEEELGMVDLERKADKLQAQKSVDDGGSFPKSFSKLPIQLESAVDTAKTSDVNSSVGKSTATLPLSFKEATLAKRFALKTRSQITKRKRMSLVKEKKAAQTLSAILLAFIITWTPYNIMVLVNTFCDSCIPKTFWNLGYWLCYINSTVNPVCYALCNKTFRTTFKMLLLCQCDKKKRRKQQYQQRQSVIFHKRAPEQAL
In short: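 Nonspecific binding defined with atropine 1 µM; eight total-binding replicates per plate. Incubated at room temperature at least 16 h to equilibrium before counting; n ≥ 2.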

[8] = Intrinsic clearance in human liver microsomes; format: ADME; conditions: read-out: CLH
Cavia porcellus [9] = test: Inhibition of methacholine-induced bronchoconstriction in Dunkin-Hartley guinea pig administered via intratracheal/intranasal after 48 hrs relative to control; format: functional; in short: as §1
[10] = Therapeutic index, ratio of ED80 for methacholine-induced bronchoconstriction in Dunkin-Hartley guinea pig to EC50 for reduction of pilocarpine-induced salivation in guinea pig; format: organism-based, Cavia porcellus; conditions: in vivo, read-out: TI

Row | Structure (SMILES) | EC50 (Cavia porcellus [1]) | inhibition (INH) (Cavia porcellus [2]) | ED80 (Cavia porcellus [3]) | half-life [4] | Kb [5] | fraction unbound [6] | IC50 [7] | microsomal CLint [8] | inhibition (INH) (Cavia porcellus [9]) | selectivity ratio [10]
1 | O=C(C[N+]12CCC(CC1)[C@@H](OC(=O)C1(C3=CC=CC3)CCCCCC1)C2)Nc1ccon1 | > 10 µg/kg | 0% | 1 µg/kg | 1140 min | 0.02 nM | 0.18 | < 0.0631 nM | 150 µL/min/mg |  | 
2 | C[N+]1(C)[C@@H]2C[C@@H](OC(=O)C(O)(c3cccs3)c3cccs3)C[C@H]1[C@@H]1O[C@@H]12.O.[Br-] [TIOTROPIUM BROMIDE] | < 0.3 µg/kg | >80% | 0.3 µg/kg |  |  |  |  |  | 69% | 
3 | O=C(O[C@H]1C[N+]2(Cc3nc(-c4ccccc4)no3)CCC1CC2)C1(C2=CC=CC2)CCCCCC1 |  |  | 3 µg/kg | 1020 min | 0.398 nM | 0.01 | 0.158 nM | 102 µL/min/mg | 0% | 
4 | Cc1cc(CCC[N+]23CCC(CC2)[C@@H](OC(=O)C2(C4=CC=CC4)CCCCCC2)C3)ccn1 |  | 0% | 1 µg/kg | 2620 min | 0.158 nM | 0.03 | < 0.0316 nM | 135 µL/min/mg |  | 
5 | O=C(C[N+]12CCC(CC1)[C@@H](OC(=O)C1(C3=CC=CC3)CCCCCC1)C2)Nc1cnccn1 | > 10 µg/kg | 88% | 1 µg/kg | 1380 min | 0.126 nM | 0.075 | < 0.126 nM | 43 µL/min/mg | 73% | ≥ 10
6 | O=C(O[C@H]1C[N+]2(CCCc3ccncc3)CCC1CC2)C1(C2=CC=CC2)CCCCCC1 |  | 0% | 1 µg/kg | 1140 min | 0.126 nM | 0.12 | < 0.0398 nM | 57 µL/min/mg |  | 
7 | O=C(C[N+]12CCC(CC1)[C@@H](OC(=O)C1(C3=CC=CC3)CCCCCC1)C2)Nc1ccc(Cl)nn1 | > 30 µg/kg | 89% | 3 µg/kg | 3400 min | 0.2 nM | 0.04 | 0.2 nM |  |  | ≥ 10
8 | O=C(C[N+]12CCC(CC1)[C@@H](OC(=O)C1(C3=CC=CC3)CCCCCC1)C2)Nc1ccccn1 | > 30 µg/kg |  | 1 µg/kg | 1540 min | 0.398 nM | 0.04 | 0.158 nM | 55 µL/min/mg | 84% | ≥ 10
9 | Cc1cc(NC(=O)C[N+]23CCC(CC2)[C@@H](OC(=O)C2(C4=CC=CC4)CCCCCC2)C3)no1 | > 30 µg/kg | 56% | 3 µg/kg | 1600 min | 0.251 nM | 0.03 | 0.158 nM | 26 µL/min/mg |  | ≥ 10
10 | O=C(O[C@H]1C[N+]2(Cc3nnc(-c4ccccc4)o3)CCC1CC2)C1(C2=CC=CC2)CCCCCC1 | > 30 µg/kg |  | 3 µg/kg | 1320 min | 0.2 nM | 0.035 | 0.316 nM | 97 µL/min/mg | 0% | 
11 | O=C(O[C@H]1C[N+]2(Cc3cc(-c4ccccc4)no3)CCC1CC2)C1(C2=CC=CC2)CCCCCC1 | > 30 µg/kg |  | 3 µg/kg | 990 min | 0.316 nM | 0.01 | 0.251 nM | 63 µL/min/mg | 0% | 
12 | O=C(O[C@H]1C[N+]2(CCCOc3ccccc3)CCC1CC2)C1(C2=CC=CC2)CCCCCC1 |  | 31% | 3 µg/kg | 612 min | 0.794 nM | 0.085 | 0.0631 nM | 75 µL/min/mg |  | 
